The results in this text go back to ChEMBL document CHEMBL4513216, “Probing the Open Global Health Chemical Diversity Library for Multistage-Active Starting Points for Next-Generation Antimalarials” (ACS Infect Dis, 2020).

This data set can be described thus: Toxicity liver stage against HepG2, at 10uM. The arrangement: test concentration 10 uM, cell line HepG2-A16-CD81EGFP. It is filed as cell-based. The settings on record: human, HepG2-A16-CD81EGFP cells; read-out: INHIBITION
The method in brief: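 Uninfected HepG2-A16-CD81EGFP cells, 3 × 10^3 per well, 1536-well, plated on prespotted compound at 10 μM final, parasite-free screening media added to match infected plates; puromycin 10 μM positive, DMSO 0.5% negative; run in parallel with 48 h PbLuc assay at 37 °C, 5% CO2; viability by CellTiter-Glo luminescence, normalized to controls.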
For the molecule `CC(=O)N1CC[C@H]2CC(=O)N(CCc3c[nH]cn3)CC[C@H]2C1`, the cytotoxicity at 10 µM was -2.77%.
Under `CCNC(=O)O[C@H]1COCCN(c2nc3ccccc3s2)C1` stands -3.04%; under `Cc1ccc(C)c(-n2ncc(C(=O)N(C)CCc3ccccn3)c2N)c1`, -1.57%.
The same measure for `Cc1nn(-c2ccc(C(=O)O)cc2)c2c1C(c1cccs1)SCC(=O)N2` (configuration not stated): -0.607%.
Under `COc1ccccc1OCC(=O)NCC(C)(O)C1CC1` (configuration not stated) stands -0.419%; under `CC(C)(C)C(O)CCNC(=O)c1ccc(F)cc1Cl` (configuration not stated), 0.0701%.
For the molecule `O=C(c1ccnnc1)N1CC[C@@H](O)[C@@H]1Cc1ccccc1`, the cytotoxicity at 10 µM was found to be 5.03%.
Under `Cn1nccc1-c1ccc2nc(C3CCNCC3)nn2c1` stands 10.3%.
Turning to `O=C(c1ccoc1)N1CCc2ncc(Cn3cccn3)n2CC1`, the cytotoxicity at 10 µM was found to be 6.9%.
The same measure for `Cc1cnc(C(=O)N2CCC3(CC2)CC(c2ccncc2)C(=O)N3)cn1` (configuration not stated): 9.14%; for `CC(C)NC(=O)N1CCN(S(C)(=O)=O)CC2(CNC(=O)C2)C1` (configuration not stated): 8.71%; for `Cc1csc([C@@H]2C[C@@H]3CCN(Cc4cnn(C)c4)C[C@H]3O2)n1`: -4.87%.
The same measure for `Cn1cc(CN2CCC3(CCCN(Cc4ccccn4)C3)CC2)cn1`: -6.54%; for `Cc1cc(=O)[nH]c(NC2CCN(S(=O)(=O)c3ccccc3)CC2)n1`: -3.02%.
The same measure for `CC(CN1CCOCC1)n1cncc1-c1cnn(Cc2ccccc2)c1` (configuration not stated): 6.33%; for `O=C(c1ccncc1)N1CCc2[nH]nc(Nc3ccccc3)c2C1`: 3.13%; for `Cc1c[nH]c(C2COCCN2C(=O)CCc2c(C)n[nH]c2C)n1` (configuration not stated): -0.615%.
As for `O=C(c1cc[nH]n1)N1CCC(c2cc(Nc3ccccn3)n[nH]2)CC1`, the cytotoxicity at 10 µM was -37.1%.
For `OCCN1CCCC(c2nccnc2Oc2ccccc2)C1` (configuration not stated), the cytotoxicity at 10 µM was -25.5%.
Under `Cc1nn(C)cc1C(=O)N1CCCC(n2nnc3cc(F)ccc32)C1` (configuration not stated) stands -11%; under `Cc1ccc(=O)n(CC2(O)CCN(Cc3cnn(C)c3)CC2)n1`, 3.12%; under `COc1cc(NCC(=O)NC(C)(C#N)C(C)C)cc(OC)c1OC` (configuration not stated), -7.33%.
The same measure for `Cc1cc(N(C)C)nc(N(C)Cc2csc(C)n2)n1`: 7.06%; for `CC(Cc1ccco1)NS(=O)(=O)N1CCCCC1` (configuration not stated): -0.867%.
Under `Cc1nc(C)n(CC2CCCN2Cc2cn3ccccc3c2C#N)n1` (configuration not stated) stands 2.8%.
For the molecule `N#Cc1ccc(Cn2cncn2)c(F)c1`, the cytotoxicity at 10 µM is -1.49%.
Under `NC1(c2nc(-c3cccs3)cc(=O)[nH]2)CCCCC1` stands 6.03%; under `N#CCCN(CC1CCOC1)S(=O)(=O)c1cccc(Cl)c1` (configuration not stated), 3.81%; under `N#Cc1cc(F)ccc1NCC1CCS(=O)(=O)CC1`, 2.02%.
Under `NCC1(CN2CCOCC2)CCCCC1` stands 3.23%; under `COC(=O)C1CCN(C(=O)Cn2nc(C)nc2-c2ccccc2)CC1`, -0.159%; under `Cc1cnn(CCNCC(=O)N2CCN(c3ccccc3)CC2)c1`, -6.74%.
Under `CCC(=O)NCc1ccccc1Cn1ccnc1` stands -1.21%; under `COc1c(CNCc2ccccc2CO)c(C)nn1C`, 1.04%; under `Cc1cc(CC(=O)NCC(O)COc2ccc(F)c(F)c2)n[nH]1` (configuration not stated), -7.66%.
Take `CC(C)c1nn(C)c(N(C)C)c1CNCc1cccnc1`: the cytotoxicity at 10 µM was -4.6%.
Under `Cc1cc(N2CCN(c3ccc(=O)[nH]n3)CC2)nc(-c2ccncc2)n1` stands -5.19%; under `CCc1n[nH]c(C2CN(C(=O)c3cc(C4CC4)on3)CCO2)n1` (configuration not stated), -6.43%.
Under `Nc1nccnc1C(=O)N1CCN(Cc2cccc3ccccc23)CC1` stands -108%; under `CN(Cc1nc(-c2ccccc2)c[nH]1)C(=O)NCC(=O)NC(C)(C)C`, 13.4%; under `CCOc1ccc(C(F)(F)F)cc1NC(=O)N1CCC(C(N)=O)CC1`, 0.425%.
`N#CCCNC(=O)CN1CCC(c2cc3ccccc3[nH]2)CC1`: the cytotoxicity at 10 µM turned out to be 0.91%.
The same measure for `CNC(=O)Cn1nnc(-c2cc3ccccc3o2)n1`: 5.65%.
Under `Cn1cc(NC(=O)Cc2ccccc2Br)cc1C(N)=O` stands -1%.
Under `O=C(c1c(O)cc(F)cc1F)N1CCc2cnccc21` stands -4.18%; under `Cn1c(SCC2OCCc3ccccc32)n[nH]c1=O` (configuration not stated), -5.76%.
As to `CCc1nc(NS(=O)(=O)c2ccc(F)cc2C)no1`, the cytotoxicity at 10 µM was -10.9%.
Under `Cc1nccc(CNC(=O)NCCOc2ccc(F)c(F)c2)n1` stands -17%; under `CC(NC1CCN(CCS(C)(=O)=O)CC1)c1ccc(Cl)cc1` (configuration not stated), -6.51%.
Under `CCOC(=O)NC(CNC(=O)c1ccccn1)CC(C)C` (configuration not stated) stands 10.2%; under `CN(Cc1nnc(C2CC2)n1C)C1CCN(Cc2ccccc2F)C1` (configuration not stated), -15.1%; under `COCCn1c2c(ccc1=O)CCN(C(=O)NC1CC1)CC2`, 1.77%.
The same measure for `O=c1cc(CN2CCCC2)nc2n1CCCN(CC1CC1)C2`: -111%.
Take `COCCCNc1nc(CNC(=O)C2CCC2)cc(-c2ccco2)n1`: the cytotoxicity at 10 µM was -11%.
As for `Cc1ccc(OCC(=O)N2CCN[C@H]3CS(=O)(=O)C[C@H]32)cn1`, the cytotoxicity at 10 µM is -2.7%.
The same measure for `CC(C)N1CCC(CC(=O)N(C)C(C)c2cncs2)CC1` (configuration not stated): 3.65%; for `O=C(NCCc1cccs1)C1(N2CCCCC2)Cc2ccccc2C1`: -4.86%; for `CCC[C@@H]1CN(c2ncnc3ccsc23)C[C@H]1NS(C)(=O)=O`: 3.73%.
Turning to `Cc1cc(C(F)(F)F)cc(=O)n1CCCn1cnnn1`, the cytotoxicity at 10 µM was found to be 1.16%.
The same measure for `CSc1nccc(NCC2CNCCOC2)n1` (configuration not stated): -5.13%.
On to `CC(C)Cc1nc(CS(C)(=O)=O)n(-c2ccccn2)n1`, for which the cytotoxicity at 10 µM was determined as 1.66%.
Under `Cc1noc(-c2ccc(N(C)Cc3ccncc3C)nc2)n1` stands -15.1%.
Under `CCc1c(C)nn(CCNC(=O)Cc2csc(C)n2)c1C` stands 0.129%; under `CCc1cc(NC(C)(C)C)nc(N2CCOCC2)n1`, 0.393%.
The same measure for `Cn1ccc2c(-c3ccc(NC4CC4)nn3)ccnc21`: 10.4%; for `Cc1ccc(CN2CCCC(c3nnc(CN4CCCC4)n3C)C2)s1` (configuration not stated): 0.9%.
As to `Cc1cccc(-c2nc(CN3CCOCS3(=O)=O)c(C)o2)c1`, the cytotoxicity at 10 µM amounted to 2.01%.
The same measure for `CN(C)CC1(O)CCN(C(=O)c2ccc(-n3cnnc3)cc2Cl)C1` (configuration not stated): -5.06%; for `CC(C)N1CC(C(=O)NCCc2csc(-c3ccncc3)n2)CC1=O` (configuration not stated): -21%; for `CCn1nc(CC(C)C)cc1C(=O)NCCn1cccc1`: -5.94%.
Under `CCn1cc(CN2CCCn3nc(CNC(=O)C4CCC4)cc3C2)cn1` stands -11.6%.
As to `Cc1[nH]c(=O)c(C#N)cc1C(=O)N1C[C@@H](CN2CCCC2)C[C@H](CO)C1`, the cytotoxicity at 10 µM was -8.08%.
Under `COc1ccc(-c2cc(N)on2)cc1` stands -12.8%; under `Cc1cc(C)n(CC2CCCN2C(=O)c2cccc(C#N)c2)n1` (configuration not stated), -9.19%.
Under `COc1ccc(CCNC(=O)CN2CCCC2c2noc(C)n2)cc1` (configuration not stated) stands 0.772%; under `Cc1ncc(C(=O)N2CCCC(n3nc(C)nc3C)C2)c(C(C)C)n1` (configuration not stated), -1.81%.
Under `CNC(=O)c1cc(C)n(-c2cccc(OC)c2)c1C` stands -18.1%.
With `Cc1nn(-c2ccccc2)cc1C(=O)N1CCCC(n2ccnc2)C1` (configuration not stated), the cytotoxicity at 10 µM was -14.4%.
For `CN(C)CC1CN(Cc2coc(-c3ccccc3)n2)CCO1` (configuration not stated), the cytotoxicity at 10 µM was -10.8%.
Under `CCn1cnnc1CNC(=O)N1CCCC1` stands -3.3%; under `CCN1CCC(CNC(=O)C2(c3cccc(C)c3)CCCCC2)CC1`, -11.8%; under `c1ccc(-c2noc(CNC3CCc4ncnn4C3)n2)nc1` (configuration not stated), -11.7%.
Under `CC(C)OCC(=O)N1CCCN(Cc2ccc(C#N)cc2)CC1` stands -7.41%.
Under `O=C(NCCCN1CCCC1)c1n[nH]c(=O)c2ccccc12` stands -6.62%; under `Cn1cnc2c1CCN(CCCc1ccccc1)C2`, -1.13%; under `C[C@@H](NCc1cccc(Cl)c1)c1onc(-c2ccc(F)cc2)c1C(=O)O`, 0.258%.
With `CCN(CC)Cc1cc(=O)n2c(n1)CN(S(=O)(=O)C1CC1)CCC2`, the cytotoxicity at 10 µM was 6.95%.
As to `O=C(Cc1cccnc1)N1CCC2(CC1)CCN(C1CCOCC1)C2`, the cytotoxicity at 10 µM was -8.16%.
`CCN1CCC2(CN(C(=O)N(C)C)CC23CCNCC3)C1=O` (configuration not stated): the cytotoxicity at 10 µM was determined as 4.29%.
Under `Cn1cc(CN2CCC3(C2)CN(Cc2ccsc2)C3)cn1` stands -11.2%.
The same measure for `Cn1cc(CN2C[C@@H]3CCCO[C@@H]3[C@H](N3CCCC3=O)C2)cn1`: 1.27%; for `O=C(N[C@@H]1CN(c2ncccn2)C[C@@H]2CCCO[C@@H]21)c1ccnnc1`: 6.32%.
Under `CCn1nnc2c1C(COCC(=O)N(C)C)CN(Cc1ccco1)C2` (configuration not stated) stands -4.96%; under `CC(C)NC(=O)N1CCC2(CC1)NC(=O)CC2c1ccncc1` (configuration not stated), -2.94%.
As for `O=C(N[C@@H]1CN(CC2CC2)[C@@H]2CCCO[C@@H]21)c1cscn1`, the cytotoxicity at 10 µM is -109%.
Under `CN(CCO)Cc1nnc(C2CCN(CC3[C@H]4CNC[C@@H]34)CC2)n1C` (some centres not stated) stands -0.517%; under `O=C(c1ccncc1)N1C[C@H]2CC[C@@H](C1)N(C(=O)C1CCCC1)C2`, 6.77%.
